Laboratory results: ChEMBL document CHEMBL4422698, “Wortmannin and Wortmannine Analogues from an Undescribed Niesslia sp” (2019)
≈ marks a conversion by molar mass, not a printed value. Calls of active or inactive are those of the source. No cut-off for these calls is given here.

How the values were obtained:
Staphylococcus aureus = test: Antibacterial activity against Staphylococcus aureus ATCC 43330 assessed as zone of inhibition at 50 ug/disk by disk diffusion method; assay type: functional, organism-based
Outline: (§1)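 Agar disk diffusion zone-of-inhibition assay on C. albicans ATCC 10231, C. neoformans H99 and S. aureus ATCC 43330, run per NCCLS recommendations. Compound applied at 50 μg/disk, amphotericin B control at 25 μg/disk. Inhibition zone diameter recorded in mm.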

Cryptococcus neoformans [1] = test: Antifungal activity against Cryptococcus neoformans H99 assessed as zone of inhibition at 50 ug/disk by disk diffusion method; assay type: functional; details: for inhibition zone (IZ): var grubii H99; for zone of inhibition at 50 µg/disc: var grubii H99, read-out: IZ; outline: as §1
Candida albicans [2] = test: Antifungal activity against Candida albicans ATCC 10231 assessed as zone of inhibition at 50 ug/disk by disk diffusion method; assay type: functional; details: for zone of inhibition at 50 µg/disc: read-out: IZ; outline: as §1
Cryptococcus neoformans [3] = test: Antifungal activity against Cryptococcus neoformans H99 measured after 72 hrs by broth microdilution method; assay type: functional; details: var grubii H99 
Outline: (§2)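 NCCLS serial broth microdilution in RPMI-1640 with 0.165 M MOPS, pH 7.0. Compounds dissolved in DMSO and serially diluted in the medium. MIC-50 taken spectrophotometrically as the lowest concentration giving 50% growth inhibition versus the untreated control. Read at 48 h for C. albicans and A. fumigatus, 72 h for C. neoformans.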

[4] = tested on: Schizosaccharomyces pombe; test: Ratio of MIC50 for Schizosaccharomyces pombe isolate MJ1682 harboring efflux mutant to MIC50 for Schizosaccharomyces pombe SAK1; assay type: functional
Outline: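 S. pombe efflux mutant MJ1682 (caf5::bsdR pap1-del pmd1-del mfs1-del bfr1-del) and wild-type SAK1 grown in YES medium for 72 h with serially diluted compound. Viability read on a plate reader with Alamar Blue, itraconazole as positive control. Ratio of the MIC50 of the mutant to that of the wild type.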

Aspergillus fumigatus = test: Antifungal activity against Aspergillus fumigatus measured after 48 hrs by broth microdilution method; assay type: functional; outline: as §2
Candida albicans [5] = test: Antifungal activity against Candida albicans ATCC 10231 measured after 48 hrs by broth microdilution method; assay type: functional; details: ATCC 10231, 48 h; outline: as §2
Candida albicans [6] = test: Antifungal activity against Candida albicans ATCC 10231 at 25 uM measured after 24 hrs
Cryptococcus neoformans [7] = test: Antifungal activity against Cryptococcus neoformans H99 assessed as zone of inhibition at 25 ug/disk by disk diffusion method; assay type: functional; details: var grubii H99, read-out: IZ; outline: as §1
Candida albicans [8] = test: Antifungal activity against Candida albicans ATCC 10231 assessed as zone of inhibition at 25 ug/disk by disk diffusion method; assay type: functional; details: read-out: IZ

Structure (SMILES)	inhibition zone (IZ) (Staphylococcus aureus)	inhibition zone (IZ) (Cryptococcus neoformans [1])	inhibition zone (IZ) (Candida albicans [2])	other results
CCC(C)C(=O)O[C@@H]1C[C@]2(C)C(=O)CC[C@H]2C2=C1[C@@]1(C)[C@@H](COC)OC(=O)[C@@H]3[C@H](O)NC(=O)[C@@]31C2=O (stereo not given in full)	inactive	inactive	inactive	
COC[C@H]1OC(=O)[C@@H]2[C@@H](O)NC(=O)[C@@]23C(=O)C2=C([C@H](OC(=O)C(C)C)C[C@]4(C)C(=O)CC[C@@H]24)[C@@]13C	inactive	inactive	inactive	
COC[C@H]1OC(=O)c2coc3c2[C@@]1(C)C1=C(C3=O)[C@@H]2CCC(=O)[C@@]2(C)C[C@H]1OC(=O)C(C)C	inactive			zone of inhibition at 50 µg/disc (Cryptococcus neoformans [1]): 13 mm; zone of inhibition at 50 µg/disc (Candida albicans [2]): 25 mm
CCC(C)C(=O)O[C@@H]1C[C@]2(C)C(=O)CC[C@H]2C2=C1[C@]1(C)c3c(coc3C2=O)C(=O)O[C@@H]1COC (stereo not given in full)	inactive			MIC50 (Cryptococcus neoformans [3]): 100 µM (≈ 47.1 µg/mL); Ratio [4]: 0.1; MIC50 (Aspergillus fumigatus): 200 µM (≈ 94.1 µg/mL); zone of inhibition at 50 µg/disc (Cryptococcus neoformans [1]): 16 mm; MIC50 (Candida albicans [5]): 200 µM (≈ 94.1 µg/mL); Activity (Candida albicans [6]): Active; zone of inhibition at 50 µg/disc (Candida albicans [2]): 25 mm
COC[C@H]1OC(=O)[C@@H]2[C@H](O)NC(=O)[C@@]23C(=O)C2=C([C@H](OC(=O)C(C)C)C[C@]4(C)C(=O)CC[C@@H]24)[C@@]13C	inactive	inactive	inactive	
CCC(C)C(=O)O[C@@H]1C[C@]2(C)C(=O)CC[C@H]2C2=C1[C@@]1(C)[C@@H](COC)OC(=O)[C@@H]3[C@@H](O)NC(=O)[C@@]31C2=O (stereo not given in full)	inactive	inactive	inactive	
C[C@@H]1[C@H](O)[C@@H](C)/C=C/C=C/C=C/C=C/C=C/C=C/C=C/[C@H](O[C@@H]2O[C@H](C)[C@@H](O)[C@H](N)[C@@H]2O)C[C@@H]2O[C@](O)(C[C@@H](O)C[C@@H](O)[C@H](O)CC[C@@H](O)C[C@@H](O)CC(=O)O[C@H]1C)C[C@H](O)[C@H]2C(=O)O [AMPHOTERICIN B]				zone of inhibition at 25 µg/disc (Cryptococcus neoformans [7]): 13 mm; zone of inhibition at 25 µg/disc (Candida albicans [8]): 10 mm
